Screening results from PubChem BioAssay.
Measles CPE – compounds protecting cells from measles virus cytopathic effect, primary screen, measles RdRp inhibitor project, single point, MLSMR library, absorbance. Measles virus-infected cells, CPE protection. protection (pct of control), % at 4 µM. hit rate 1.5% among 140,000. AID 841, 2007; in the data active = protection mostly above about 24%, no sharp cut-off; inactive = mostly below about 26%
Arbovirus inh – antivirals against arbovirus infection, primary screen, cell-based, full library, 10K replicate subset | inhibition, % at 10 µM | arbovirus infection cell-based antiviral screen | AID 1251, 2008 | hit rate 0.37% among 200,000; in the data active = inhibition above about 30%
Yeast life ext – compounds extending yeast replicative lifespan, primary screen, S. cerevisiae, OD615; hit rate 0.68% among 130,000; inhibition of the nicotinamide effect, % at 10 µM; S. cerevisiae growth with nicotinamide; deaD strain in restrictive glucose medium;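 active = inhibition above a set limit, placed 3 SD over the median of all compounds, cut at about 26% in these data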;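 note: 0% = nicotinamide-treated wells and 100% = cells grown without nicotinamide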
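assay system = DeaD-strain S. cerevisiae | measured by = absorbance at 615 nm | probe or stimulus = nicotinamide 1.5 mM | buffer or medium = CSMM-D glucose medium, restrictive | times = 48 h at 30 °C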
BB579 growth dn – growth inhibitors of yeast BB579 in restrictive medium, primary screen, yeast lifespan-shortening project, S. cerevisiae; hit rate 0.51% among 140,000; inhibition, % at 10 µM; OD615, 48 h;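 active = inhibition above a set limit, 3 SD over the mean compound inhibition, cut at about 44% in these data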
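System: DeaD yeast strain BB579; buffer or medium: CSMM-D dextrose restrictive medium; technique: OD at 615 nm; schedule: 4 h cell preincubation, 48 h compound exposure, 30 °C humidified; doses: single 10 µM dose; controls: amphotericin B 10 µg/mL, positive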
Rad51 HR inh – human RAD51 strand exchange inhibitors, primary screen, biochemical, fluorescence | inhibition, % at 10 µM | hRad51 DNA strand exchange, fluorescence dequenching | hit rate 0.085% among 200,000 | DNA repair protein RAD51 homolog 1 (Homo sapiens), Q06609;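 active = inhibition above 40% at the single screening dose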;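 note: 0% = DMSO control wells and 100% = blanks with heterologous ssDNA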
Target sequence (Q06609 whole entry, looked up): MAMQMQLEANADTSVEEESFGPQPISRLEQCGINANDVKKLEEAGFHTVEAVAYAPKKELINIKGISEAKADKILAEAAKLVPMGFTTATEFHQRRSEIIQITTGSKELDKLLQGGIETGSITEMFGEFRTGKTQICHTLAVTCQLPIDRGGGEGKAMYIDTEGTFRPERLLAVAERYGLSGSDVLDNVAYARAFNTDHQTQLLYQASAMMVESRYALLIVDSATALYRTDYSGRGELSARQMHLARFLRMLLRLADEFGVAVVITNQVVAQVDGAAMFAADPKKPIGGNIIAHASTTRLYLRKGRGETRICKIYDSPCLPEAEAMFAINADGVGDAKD
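Material: Human Rad51 nucleoprotein filaments preassembled on unlabelled ssDNA | Also added: Labelled 47-mer dsDNA for strand exchange | Dosing: Single dose, 10 µM final compound | Schedule: 30-min compound preincubation and 15-min exchange, both room temperature | Technique: Fluorescence dequenching at 485/520 nm | Measure: Percent inhibition relative to plate controls and blanks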
HMGR II inh – inhibitors of E. faecalis class II HMGR, primary screen, biochemical, Enterococcus faecalis. purified E. faecalis HMGR, NADPH absorbance 340 nm kinetic. inhibition, % at 10 µM. hit rate 0.41% among 190,000. AID 1066, 2008;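 active = inhibition above a set limit, the median over all tested compounds plus 3 SD, cut at about 9.5% in these data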;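 note: enzyme runs in reverse so mevalonate oxidation gives rising NADPH absorbance; 0% = complete reaction with DMSO and 100% = background rate lacking mevalonate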
Starred values were filed as active, the others as inactive. Compounds with a hit are over-represented: about 2.4% of the library has one in this group of screens.

`O=P(NS(=O)(=O)c1ccccc1)(Oc1ccccc1)Oc1ccccc1` gave Measles CPE 6, Arbovirus inh 1, Yeast life ext -2, BB579 growth dn -35, Rad51 HR inh 1 and HMGR II inh 0.
For Cn1cccc1/C=C1\C(=O)NC(=O)N(CCC2=CCCCC2)C1=O the results were Measles CPE 8, Arbovirus inh -8, Yeast life ext 4, BB579 growth dn -39, Rad51 HR inh -12 and HMGR II inh 3.
`CN(C)C(=O)Oc1cccc(-c2cn3cc(Cl)ccc3n2)c1` gave Measles CPE 45*, Arbovirus inh 0, Yeast life ext 4, BB579 growth dn -38, Rad51 HR inh 6 and HMGR II inh -1.
COc1ccc2[nH]cc(C3=CCNCC3)c2c1 was read as Rad51 HR inh -25.
For CCN1CCN(C(=O)Cc2ccccc2OC)CC1 the results were Arbovirus inh -2, Rad51 HR inh 8 and HMGR II inh 14*.
`CCCC(C)C1(CC)C(=O)NC(=Nc2ccc(F)cc2)NC1=O` (stereo unspecified) gave Measles CPE 38*, Arbovirus inh -7, Yeast life ext -9, BB579 growth dn -59 and HMGR II inh -7.
For Cc1ccc(-c2nc3ccc(Cl)cc3n2OC(=O)N(C)C)cc1 the results were Measles CPE 21, Arbovirus inh -4, Yeast life ext 92*, BB579 growth dn -44, Rad51 HR inh 2 and HMGR II inh -5.
For COc1ccccc1CN1CCN(C(=O)COc2ccccc2)CC1 the results were Measles CPE -1, Arbovirus inh -2, Yeast life ext -7, BB579 growth dn 8, Rad51 HR inh 6 and HMGR II inh -1.
`CC(C)CC(=O)NC(Oc1ccc(Cl)cc1)C(Cl)(Cl)Cl` (stereo unspecified) gave Measles CPE 4, Arbovirus inh 3, Yeast life ext -13, BB579 growth dn -7, Rad51 HR inh -4 and HMGR II inh -5.
For O=P(NCc1ccccc1)(Oc1ccccc1)Oc1ccccc1 the results were Measles CPE 5, Arbovirus inh 1, Yeast life ext 27*, BB579 growth dn -7, Rad51 HR inh -1 and HMGR II inh -5.
For CCn1nc(-c2cccs2)nc2c(=O)n(C)c(=O)nc1-2 the results were Measles CPE 6, Arbovirus inh -43, Yeast life ext -15, BB579 growth dn 100* and HMGR II inh 8.
`O=C(Cc1ccc(Br)cc1)N1CCN(Cc2ccccc2)CC1` gave Measles CPE 86*, Arbovirus inh -4, Yeast life ext 7, BB579 growth dn -88, Rad51 HR inh 0 and HMGR II inh 0.
Screening COc1cc2c(cc1C=O)OCO2 returned Measles CPE 35*, Arbovirus inh -4, Yeast life ext -2, BB579 growth dn -19, Rad51 HR inh 1 and HMGR II inh -7.
`CC(Cc1ccccc1)NC(N)=O` (stereo unspecified) gave Rad51 HR inh 2.
Screening O=C(N/N=C/c1c(O)n(CCc2ccc(F)cc2)c(=O)[nH]c1=O)c1ccncc1 returned Arbovirus inh 15, Rad51 HR inh -43 and HMGR II inh -3.
CCn1c(O)c(C=NCCN2CCOCC2)c(=O)[nH]c1=S was read as Rad51 HR inh 3.
Screening Cc1[nH]c2ccccc2c1C1=CCNCC1 returned Measles CPE 5, Arbovirus inh 46*, Yeast life ext -6, BB579 growth dn -8, Rad51 HR inh -3 and HMGR II inh -4.
Screening COc1cc(/C=C/[N+](=O)[O-])ccc1O returned Measles CPE 4, Arbovirus inh -11, Yeast life ext 35*, BB579 growth dn 25, Rad51 HR inh 4 and HMGR II inh -2.
O=C1NC(=S)N(Cc2ccco2)C(=O)/C1=C\c1cccs1 was read as Arbovirus inh -3, Rad51 HR inh -37 and HMGR II inh 7.
Screening O=c1[nH]c(=O)n(Cc2ccccc2Cl)c(O)c1/C=C1/C=CC=N1 returned Arbovirus inh -5, Rad51 HR inh -45 and HMGR II inh 4.
Screening COC(=O)C1=C(c2cc3ccccc3o2)C[C@@H]2CC[C@H]1N2C(=O)NCCO returned Rad51 HR inh -4.
COc1ccc(CN2C(=O)NC(=O)/C(=C\c3ccco3)C2=O)cc1 was read as Arbovirus inh 13, Rad51 HR inh -19 and HMGR II inh 12*.
Screening Cc1nc2cc(-c3cccc(F)c3)nn2c(C)c1CCC(=O)N1CCC2(CC1)OCCO2 returned Measles CPE 25*, Arbovirus inh 1, Yeast life ext -6, BB579 growth dn -30, Rad51 HR inh 0 and HMGR II inh -3.
O=C(O)CC[N+](=O)[O-] was read as Rad51 HR inh 2.
CCOc1ccc(-n2c(O)c(N=Nc3c(C)n(C)n(-c4ccccc4)c3=O)c(=O)[nH]c2=O)cc1 was read as Rad51 HR inh 7.
O=C1C=Cc2ccccc2C1=O was read as Measles CPE 18, Arbovirus inh -5, Yeast life ext 31*, BB579 growth dn -32, Rad51 HR inh 3 and HMGR II inh -5.
`COc1ccc(Cn2c(O)c(/C=N/NC(=O)c3ccccc3O)c(=O)[nH]c2=O)cc1` gave Measles CPE 5, Arbovirus inh 28, Yeast life ext -1, BB579 growth dn -39, Rad51 HR inh 15 and HMGR II inh 5.
C=CCN1C(=O)/C(=C/c2cccs2)C(=O)NC1=S was read as Measles CPE 5, Arbovirus inh 0, Yeast life ext -8, BB579 growth dn 75*, Rad51 HR inh -4 and HMGR II inh -7.
Screening COc1ccccc1-n1c(O)c(/C=N/NC(=S)Nc2ccccc2)c(=O)[nH]c1=S returned Rad51 HR inh 10.
`O=C(N/N=C/c1c(O)n(CCc2ccccc2)c(=O)[nH]c1=O)c1ccncc1` gave Measles CPE 6, Arbovirus inh 32*, Yeast life ext 1, BB579 growth dn -39, Rad51 HR inh -5 and HMGR II inh -1.
Cc1nc2c(-c3ccccc3)c(C)nn2c(C)c1CCC(=O)N1CCC2(CC1)OCCO2 was read as Measles CPE 6, Arbovirus inh 7, BB579 growth dn -39, Rad51 HR inh 0 and HMGR II inh -5.
